Test results published in ChEMBL document CHEMBL4038284, “Synthesis of novel quinoline-based 4,5-dihydro-1H-pyrazoles as potential anticancer, antifungal, antibacterial and antiprotozoal agents” (Eur J Med Chem, 2017).
Values after ≈ are worked out from the molar mass of the structure shown.

Experiments:
Assay type in all cases: functional
Staphylococcus aureus = test: Antibacterial activity against methicillin-resistant Staphylococcus aureus ATCC 43300 after 24 hrs by resazurin dye based microdilution assay; conditions: ATCC 43300, 24 h
Procedure, shortened: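 Broth microdilution in Mueller Hinton broth, inoculum 5 × 10^5 – 8 × 10^5. Compound stocks diluted in MHB with 5% DMSO and 0.1% Tween 80. Incubation 24 h at 35-37 °C. MIC is the lowest concentration with visible growth inhibition and/or by resazurin (1 mg/mL) read-out. Gentamicin as control. Run in duplicate, replicated at least three times.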

MOLT-4 = test: Growth inhibition of human MOLT4 cells incubated for 48 hrs by sulforhodamine B assay; conditions: MOLT-4, 48 h
Procedure, shortened: (§1)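 NCI 60-line screen. Cells in RPMI-1640 with 5% FBS and 2 mM L-glutamine, preincubated 24 h, then time-zero plates TCA-fixed. Compounds from DMSO stocks given at five final concentrations (100, 10, 1.0, 0.1, 0.01 µM) for 48 h at 37 °C, 5% CO2. Cells fixed with 10% TCA, SRB-stained, read at 515 nm. GI50 is the concentration giving 50% lower net protein increase versus control.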

SR = test: Growth inhibition of human SR cells incubated for 48 hrs by sulforhodamine B assay; procedure, shortened: as §1
A549 = test: Growth inhibition of human A549/ATCC cells incubated for 48 hrs by sulforhodamine B assay; conditions: A549, 48 h; procedure, shortened: as §1
EKVX = test: Growth inhibition of human EKVX cells incubated for 48 hrs by sulforhodamine B assay
Procedure, shortened: (§2)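 NCI five-dose SRB assay (100, 10, 1.0, 0.1, 0.01 µM) with 48 h exposure in RPMI-1640 with 5% FBS and 2 mM L-glutamine. Cells fixed with TCA and stained with SRB, read at 515 nm. GI50 is the concentration where [(Ti−Tz)/(C−Tz)]×100 = 50.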

HOP-92 = test: Growth inhibition of human HOP92 cells incubated for 48 hrs by sulforhodamine B assay; conditions: HOP-92, 48 h
Procedure, shortened: (§3)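 Five-dose NCI SRB assay at 100, 10, 1.0, 0.1 and 0.01 μM for 48 h at 37 °C, 5% CO2. Medium was RPMI-1640 with 5% FBS and 2 mM glutamine. Time-zero plates were TCA-fixed at compound addition, A515 read after SRB staining. GI50 was solved from [(Ti−Tz)/(C−Tz)]×100 = 50. Values beyond the tested range are given as > or <.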

NCI-H23 = test: Growth inhibition of human NCI-H23 cells incubated for 48 hrs by sulforhodamine B assay; conditions: NCI-H23, 48 h; procedure, shortened: as §3
NCI-H460 = test: Growth inhibition of human NCI-H460 cells incubated for 48 hrs by sulforhodamine B assay; conditions: NCI-H460, 48 h; procedure, shortened: as §3
NCI-H522 = test: Growth inhibition of human NCI-H522 cells incubated for 48 hrs by sulforhodamine B assay; conditions: NCI-H522, 48 h; procedure, shortened: as §1
HCT-15 = test: Growth inhibition of human HCT15 cells incubated for 48 hrs by sulforhodamine B assay; conditions: HCT-15, 48 h; procedure, shortened: as §1
SW-620 = test: Growth inhibition of human SW620 cells incubated for 48 hrs by sulforhodamine B assay; conditions: SW-620, 48 h
Procedure, shortened: (§4)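 NCI-60 panel cells grown in RPMI-1640 with 5% FBS and 2 mM L-glutamine, preincubated 24 h at 37 °C/5% CO2. Time-zero plates were TCA-fixed at compound addition. DMSO stocks were diluted in medium and tested at five final concentrations (100, 10, 1.0, 0.1, 0.01 µM) for 48 h. Cells were TCA-fixed, stained with SRB and read at 515 nm. GI50 = 50% lower net protein increase versus control.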

SF-295 = test: Growth inhibition of human SF295 cells incubated for 48 hrs by sulforhodamine B assay; conditions: SF-295, 48 h; procedure, shortened: as §3
SNB-19 = test: Growth inhibition of human SNB19 cells incubated for 48 hrs by sulforhodamine B assay; conditions: SNB-19, 48 h; procedure, shortened: as §4
SNB-75 = test: Growth inhibition of human SNB75 cells incubated for 48 hrs by sulforhodamine B assay; conditions: SNB-75, 48 h; procedure, shortened: as §1
LOX IMVI = test: Growth inhibition of human LOXIMVI cells incubated for 48 hrs by sulforhodamine B assay; procedure, shortened: as §3
M14 = test: Growth inhibition of human M14 cells incubated for 48 hrs by sulforhodamine B assay; conditions: M14, 48 h; procedure, shortened: as §3
MDA-MB-435 = test: Growth inhibition of human MDA-MB-435 cells incubated for 48 hrs by sulforhodamine B assay; conditions: MDA-MB-435, 48 h; procedure, shortened: as §3
UACC-257 = test: Growth inhibition of human UACC257 cells incubated for 48 hrs by sulforhodamine B assay; conditions: UACC-257, 48 h; procedure, shortened: as §4
OVCAR-3 = test: Growth inhibition of human OVCAR3 cells incubated for 48 hrs by sulforhodamine B assay; conditions: OVCAR-3, 48 h; procedure, shortened: as §3
OVCAR-5 = test: Growth inhibition of human OVCAR5 cells incubated for 48 hrs by sulforhodamine B assay; conditions: OVCAR-5, 48 h; procedure, shortened: as §1
NCI/ADR-RES = test: Growth inhibition of human NCI/ADR-RES cells incubated for 48 hrs by sulforhodamine B assay; procedure, shortened: as §1
ACHN = test: Growth inhibition of human ACHN cells incubated for 48 hrs by sulforhodamine B assay; procedure, shortened: as §1
RXF 393 = test: Growth inhibition of human RXF393 cells incubated for 48 hrs by sulforhodamine B assay; conditions: RXF 393, 48 h; procedure, shortened: as §3
SN12C = test: Growth inhibition of human SN12C cells incubated for 48 hrs by sulforhodamine B assay; procedure, shortened: as §4
PC-3 = test: Growth inhibition of human PC3 cells incubated for 48 hrs by sulforhodamine B assay; conditions: PC-3, 48 h; procedure, shortened: as §3
MCF7 = test: Growth inhibition of human MCF7 cells incubated for 48 hrs by sulforhodamine B assay; conditions: MCF7, 48 h; procedure, shortened: as §1
Hs-578T = test: Growth inhibition of human Hs578T cells incubated for 48 hrs by sulforhodamine B assay; procedure, shortened: as §3
BT-549 = test: Growth inhibition of human BT549 cells incubated for 48 hrs by sulforhodamine B assay; conditions: BT-549, 48 h; procedure, shortened: as §2
MDA-MB-468 = test: Growth inhibition of human MDA-MB-468 cells incubated for 48 hrs by sulforhodamine B assay; conditions: MDA-MB-468, 48 h; procedure, shortened: as §3
[1] = read-out: LC50 (the source's name)

Clc1ccc(C2=NN(c3ccccc3)C(c3cccc(Nc4ccnc5cc(Cl)ccc45)c3)C2)cc1 (stereo not given)
MIC (Staphylococcus aureus): > 1000 µg/mL

Clc1ccc(C2=NN(c3cc(Cl)cc(Cl)c3)C(c3cccc(Nc4ccnc5cc(Cl)ccc45)c3)C2)cc1 (stereo not given)
MIC (Staphylococcus aureus): > 1000 µg/mL

COc1cc(C(=O)/C=C/c2cccc(Nc3ccnc4cc(Cl)ccc34)c2)cc(OC)c1OC
GI50 (MOLT-4): 1790 nM | CC50 (MOLT-4; [1]): > 100000 nM | GI50 (SR): 320 nM | CC50 (SR; [1]): > 100000 nM | GI50 (A549): 1480 nM | LC50 (concentration giving 50% net cell kill) (A549): 11500 nM | GI50 (EKVX): 1620 nM | GI50 (HOP-92): 1470 nM | LC50 (concentration giving 50% net cell kill) (HOP-92): > 100000 nM | GI50 (NCI-H23): 1670 nM | CC50 (NCI-H23; [1]): 8100 nM | GI50 (NCI-H460): 1910 nM | CC50 (NCI-H460; [1]): > 100000 nM | GI50 (NCI-H522): 590 nM | CC50 (NCI-H522; [1]): 6230 nM | GI50 (HCT-15): 520 nM | GI50 (SW-620): 450 nM | CC50 (SW-620; [1]): > 100000 nM | GI50 (SF-295): 1420 nM | CC50 (SF-295; [1]): 6470 nM | GI50 (SNB-19): 1180 nM | CC50 (SNB-19; [1]): 5080 nM | GI50 (SNB-75): 1310 nM | CC50 (SNB-75; [1]): > 100000 nM | GI50 (LOX IMVI): 370 nM | CC50 (LOX IMVI; [1]): 3950 nM | GI50 (M14): 1410 nM | GI50 (MDA-MB-435): 470 nM | GI50 (UACC-257): 1430 nM | CC50 (UACC-257; [1]): 6530 nM | GI50 (OVCAR-3): 390 nM | CC50 (OVCAR-3; [1]): 3850 nM | GI50 (OVCAR-5): 1700 nM | CC50 (OVCAR-5; [1]): 6370 nM | GI50 (NCI/ADR-RES): 410 nM | CC50 (NCI/ADR-RES; [1]): > 100000 nM | GI50 (ACHN): 1240 nM | CC50 (ACHN; [1]): 4990 nM | GI50 (RXF 393): 1080 nM | CC50 (RXF 393; [1]): 5670 nM | GI50 (SN12C): 1160 nM | GI50 (PC-3): 1480 nM | CC50 (PC-3; [1]): > 100000 nM | GI50 (MCF7): 610 nM | CC50 (MCF7; [1]): 5240 nM | GI50 (Hs-578T): 2490 nM | CC50 (Hs-578T; [1]): > 100000 nM | GI50 (BT-549): 1230 nM | CC50 (BT-549; [1]): 6590 nM | GI50 (MDA-MB-468): 1130 nM | MIC (Staphylococcus aureus): > 1000 µg/mL

O=Cc1cccc(Nc2ccnc3cc(Cl)ccc23)c1
MIC (Staphylococcus aureus): 500 µg/mL (≈ 1770 µM)

COc1ccc(C2=NN(c3ccc(Cl)cc3)C(c3cccc(Nc4ccnc5cc(Cl)ccc45)c3)C2)cc1 (stereo not given)
MIC (Staphylococcus aureus): > 1000 µg/mL
